Test results reported in ChEMBL document CHEMBL4513216, “Probing the Open Global Health Chemical Diversity Library for Multistage-Active Starting Points for Next-Generation Antimalarials” (ACS Infect Dis, 2020).

assay: Toxicity liver stage against HepG2, at 10uM; format: cell-based; set-up: test concentration 10 uM, cell line HepG2-A16-CD81EGFP; settings: human, HepG2-A16-CD81EGFP cells; read-out: INHIBITION
In short: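 Uninfected HepG2-A16-CD81EGFP cells, 3 × 10^3 per well, 1536-well, plated on prespotted compound at 10 μM final, parasite-free screening media added to match infected plates; puromycin 10 μM positive, DMSO 0.5% negative; run in parallel with 48 h PbLuc assay at 37 °C, 5% CO2; viability by CellTiter-Glo luminescence, normalized to controls.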

Q: With CC(C)(C)CN1Cc2cc3c(cc2NCCC1=O)OCO3 as the molecule, how does the cytotoxicity at 10 µM read?
A: -84.3%

Q: For COC(=O)COn1c(OC)nc2ccccc2c1=O, which cytotoxicity at 10 µM is on record?
A: -4.73%

Q: With O=C1CSC(c2ccncc2)c2c(n(C3CCOCC3)[nH]c2=O)N1 (stereo not given) as the molecule, how does the cytotoxicity at 10 µM read?
A: -19.4%

Q: For CCOC(=O)NCCC(O)c1ccoc1 (stereo not given), which cytotoxicity at 10 µM is on record?
A: -10.5%

Q: Which cytotoxicity at 10 µM does the source give for COc1ncnc2c1CCN(C(=O)Cc1cccc(F)c1)CC2 here?
A: 3.88%

Q: With CC(C)Nc1ccc2c(c1)C1(CCOCC1)C(=O)N2c1ccsc1 as the molecule, how does the cytotoxicity at 10 µM read?
A: 11%

Q: For CCN1CCOCC2(CCCN(c3nncs3)C2)C1 (stereo not given), which cytotoxicity at 10 µM is on record?
A: 8.28%

Q: Which cytotoxicity at 10 µM does the source give for CCc1ccc(C(=O)N2CCCn3nnc(Cn4cccn4)c3C2)cc1 here?
A: 7.8%

Q: Which cytotoxicity at 10 µM does the source give for N#Cc1cccc(CN2CCC3(CC(C(=O)NCC4CC4)=NO3)C2)c1 (stereo not given) here?
A: 8.73%

Q: For CC(=O)N1CC[C@@H]2O[C@@H](COCC(=O)N3CCCC3)CC[C@@H]21, which cytotoxicity at 10 µM is on record?
A: -7.73%

Q: Which cytotoxicity at 10 µM does the source give for COc1ncccc1C(=O)N1CC[C@H]2C[C@H](c3ccncn3)O[C@@H]2C1 here?
A: 9.4%

Q: Which cytotoxicity at 10 µM does the source give for CC(C)COc1ccc(C2SCC(=O)Nc3c2c(=O)[nH]n3C(C)C)cc1 (stereo not given) here?
A: 8.74%

Q: For O=S(=O)(Nc1ccc(Oc2ccc3c(c2)OCO3)cc1)N1CCCCC1, which cytotoxicity at 10 µM is on record?
A: -29.3%

Q: Which cytotoxicity at 10 µM does the source give for COC(=O)C1CCN(C(=O)c2nnc3ccc(Cl)cc3n2)CC1 here?
A: 12.3%

Q: With COCCNC(=O)c1cc(C(C)C)nc(N2CCCCC2)n1 as the molecule, how does the cytotoxicity at 10 µM read?
A: 9.04%

Q: For CC(C)c1cc(C(=O)NCCCN(C)C)nc(N2CCCC2)n1, which cytotoxicity at 10 µM is on record?
A: 8.49%

Q: With Cc1ccccc1OC1CCN(CC(=O)Nc2c(C)nn(C)c2C)CC1 as the molecule, how does the cytotoxicity at 10 µM read?
A: 0.919%

Q: For Fc1cccc(Oc2nccnc2C2CCN(C3CCOCC3)CC2)c1, which cytotoxicity at 10 µM is on record?
A: 6.62%

Q: For COCC(=O)N[C@@H]1CN(Cc2ccc3c(c2)OCCO3)C[C@H]1O, which cytotoxicity at 10 µM is on record?
A: -27.1%

Q: Which cytotoxicity at 10 µM does the source give for Cc1ccc(C(=O)N2Cc3ccccc3OC3(CCOCC3)C2)cn1 here?
A: -25.8%

Q: Which cytotoxicity at 10 µM does the source give for Cc1nc2ccccn2c1CC(=O)N[C@@H]1CC[C@@H](N2CCOCC2)[C@@H]1O here?
A: -1.68%

Q: With Cc1nc(C2CCCN2C(=O)COc2ccccc2)ncc1C(N)=O (stereo not given) as the molecule, how does the cytotoxicity at 10 µM read?
A: -19.1%

Q: With Cc1cc(CCC(N)=O)cc(C2CCCN2Cc2cnc(C)nc2)n1 (stereo not given) as the molecule, how does the cytotoxicity at 10 µM read?
A: -26.1%

Q: For COc1ccccc1CN1CCC(c2nn(CCN)c3nccnc23)C1 (stereo not given), which cytotoxicity at 10 µM is on record?
A: -32.7%

Q: For COc1ccc(CN(C)[C@@H]2CN(C(=O)c3cccnc3)C[C@H]2O)cc1, which cytotoxicity at 10 µM is on record?
A: 10.9%

Q: For COCCNC(=O)N1CCSC2(CCCCC2)C1, which cytotoxicity at 10 µM is on record?
A: 2.07%

Q: With COc1cccc(SCCCn2cnc3c(N)ncnc32)c1 as the molecule, how does the cytotoxicity at 10 µM read?
A: 11.7%

Q: Which cytotoxicity at 10 µM does the source give for Cc1nc(C)c(C(=O)N2CCc3cc(F)ccc3C2C)o1 (stereo not given) here?
A: 10.5%

Q: With Cn1c(C2CC2)nc2c1CCN(CC(=O)NC1CCCCNC1=O)C2 (stereo not given) as the molecule, how does the cytotoxicity at 10 µM read?
A: 3.73%

Q: For CN(Cc1ccc(F)cc1F)Cc1cc2c(cc1Br)OCCO2, which cytotoxicity at 10 µM is on record?
A: -111%

Q: With O=C(O)c1ccn(-c2cccc(NC(=O)c3ccccc3Cl)c2)n1 as the molecule, how does the cytotoxicity at 10 µM read?
A: -139%

Q: With CCC(c1ccccc1)N1CCN(CCO)CC1 (stereo not given) as the molecule, how does the cytotoxicity at 10 µM read?
A: -1.19%

Q: Which cytotoxicity at 10 µM does the source give for Cc1cccc(C)c1NC(=O)c1cc(S(N)(=O)=O)c(C)o1 here?
A: -4.27%

Q: With COC(=O)CC1CN(Cc2ccn(-c3ccc(F)cc3)n2)CCO1 (stereo not given) as the molecule, how does the cytotoxicity at 10 µM read?
A: -7.83%

Q: With COC(=O)C(C)N(Cc1cc(C)on1)C1CC1 (stereo not given) as the molecule, how does the cytotoxicity at 10 µM read?
A: 0.91%

Q: With CCS(=O)(=O)N1CCc2c(cccc2NCc2nc(C)c(C)o2)C1 as the molecule, how does the cytotoxicity at 10 µM read?
A: -46.9%

Q: Which cytotoxicity at 10 µM does the source give for COCc1nc(C(=O)NS(=O)(=O)c2ccc(OC)c(C)c2)cs1 here?
A: 1.06%

Q: Which cytotoxicity at 10 µM does the source give for CN(CCCNC(=O)c1ccccc1F)CC(F)(F)F here?
A: -9.25%

Q: With Cc1ccoc1CNCc1nnc2n1CC(C(F)(F)F)CC2 (stereo not given) as the molecule, how does the cytotoxicity at 10 µM read?
A: 14.3%

Q: With CN(Cc1cnn(C)c1)S(=O)(=O)N1CCCC1c1ccco1 (stereo not given) as the molecule, how does the cytotoxicity at 10 µM read?
A: -5.78%

Q: Which cytotoxicity at 10 µM does the source give for Cc1ccccc1-c1noc(CNc2ccc(F)cc2OCCO)n1 here?
A: -41.7%

Q: With O=C(CCCc1nc(C2CC2)no1)N1CCCC(c2ccn[nH]2)C1 (stereo not given) as the molecule, how does the cytotoxicity at 10 µM read?
A: 12%

Q: With COc1cc2c(c(OC)c1OC)CCN(CCn1cncn1)CC2 as the molecule, how does the cytotoxicity at 10 µM read?
A: 11.5%

Q: With CCc1cnc(CCNC(=O)N2CCCC(c3ncc[nH]3)C2)s1 (stereo not given) as the molecule, how does the cytotoxicity at 10 µM read?
A: -4.15%

Q: For CN(CCNC(=O)Nc1ccn(C)n1)Cc1ccc(F)cc1, which cytotoxicity at 10 µM is on record?
A: 8.16%

Q: Which cytotoxicity at 10 µM does the source give for Cc1cc(C(=O)NCCN2CCCCC2C)nn1C(C)(C)C (stereo not given) here?
A: 1.57%

Q: With Cc1cc(NC(=O)N(CCC#N)CCCN(C)C)ccc1F as the molecule, how does the cytotoxicity at 10 µM read?
A: -57.7%

Q: Which cytotoxicity at 10 µM does the source give for CC(C)n1cc(CN2CCCN(C(=O)c3ccc[nH]3)CC2)cn1 here?
A: 3.59%

Q: For O=C(NCCc1cccc(F)c1)c1nc2c(s1)CCCN2C(=O)C1CC1, which cytotoxicity at 10 µM is on record?
A: -91.4%

Q: With COC[C@@H]1CCC[C@@]12CN(C(=O)N1CCCC1)CCO2 as the molecule, how does the cytotoxicity at 10 µM read?
A: -101%

Q: With c1cc(CN2CC[C@H]3O[C@@H](COCC4CCOCC4)CC[C@H]32)ccn1 as the molecule, how does the cytotoxicity at 10 µM read?
A: -69.8%

Q: With CNC(=O)[C@@]12CCO[C@@H]1CCN(S(=O)(=O)c1ccccc1F)C2 as the molecule, how does the cytotoxicity at 10 µM read?
A: -71.2%

Q: For COc1cc(-c2cnnc(NCCSC)n2)cc(OC)c1OC, which cytotoxicity at 10 µM is on record?
A: 3.98%

Q: With COc1ncccc1-c1cc(C(N)=O)ccn1 as the molecule, how does the cytotoxicity at 10 µM read?
A: 7.81%

Q: For COC(=O)[C@@H]1CCCN1C(=O)c1cn(C/C=C/c2ccccc2)nn1, which cytotoxicity at 10 µM is on record?
A: 3.61%
